PubChem BioAssay AID504775 (Broad Institute, 2011)
Screen size: about 320,000 compounds; about 310 (0.097%) were called active.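 How the source made its calls: active means mean replicate activation of at least 60% and every replicate at or above 60%; inconclusive means mean or all-replicate condition met, but not both; inactive means mean below 60% and not all replicates reaching 60%.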 This excerpt belongs to a sample that is enriched for actives.

test: activators of SR-BI mediated DiI-HDL uptake, primary screen, ldlA[mSR-BI] CHO cells, DiI fluorescence (AID 504775); details: 3 h, at 12.5 µM, hits give high values, 100 = double the neutral-control signal;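 further: 0% = median plate neutral-control signal and 100% = twice that signal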
In short: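 Assay system: CHO ldlA[mSR-BI] cells, LDL receptor-null, SR-BI overexpressing; medium: Ham's F12 with 0.5% BSA, HEPES 25 mM, pH 7.4; also added: DiI-HDL 10 µg/mL; timing: 3 h uptake period with compound, 37 °C; signal: DiI fluorescence, bottom read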

Row | Structure (SMILES) | activation
1 | OC(COc1ccccc1)CN1CCN(c2cccc(Cl)c2)CC1 (stereo not drawn) | -8.42% (inactive)
2 | CCOC(=O)c1ccccc1NC(=O)CSc1nc2c(sc(=S)n2CC)c(=O)[nH]1 | 15.7% (inactive)
3 | CCOC(=O)C1CCCN(C(=O)C2CCN(S(=O)(=O)c3ccc(Cl)c(C(F)(F)F)c3)CC2)C1 (stereo not drawn) | 22.7% (inactive)
4 | Cc1sc(NC(=O)C2=COCCO2)c(C#N)c1C | 172% (active)
5 | O=C(Nc1c(Br)cc2c(c1Br)Cc1cc([N+](=O)[O-])ccc1-2)C(Cl)Cl | -60.9% (inactive)
6 | Nc1ccc2[nH]c(=S)sc2c1 | -5.72% (inactive)
7 | O=S(=O)(O)c1cc2onnc2c2ccccc12 | 15.5% (inactive)
8 | COc1ccc(-c2sc3ccccc3c2-c2ccc(OCCN3CCOCC3)cc2)cc1 | -39.3% (inactive)
9 | Cc1ccc(C(=O)O)c(NC=O)c1OCc1ccccc1 | 19.3% (inactive)
10 | CC(C)[C@@H](C(=O)OCC(=O)c1ccc2c(c1)NC(=O)CO2)N1C(=O)c2ccccc2C1=O | 1.12% (inactive)
11 | O=C1CC(c2ccccc2)C(c2ccccc2)=NN1 (stereo not drawn) | 1.49% (inactive)
12 | COc1cc2c(cc1OC)C1C(=O)c3cc(OS(C)(=O)=O)c(OC)cc3C1N(C)C2=O (stereo not drawn) | 1.01% (inactive)
13 | Cc1nc(N)nc(Cl)c1CCC1OCCO1 | 19.5% (inactive)
14 | O=C(CC(=O)c1cccnc1)c1ccccc1 | -1.21% (inactive)
15 | COc1cc(C(=O)CCc2ccc3c(c2)OCO3)cc(OC)c1OC | -43.2% (inactive)
16 | Cc1cc(C)c(C=NNc2nc3c([nH]2)c(=O)n(C)c(=O)n3C)c(C)c1 | 12.4% (inactive)
17 | FC(F)(F)c1ccc(-c2cccc3c2C2CC3CCN2Cc2ccccc2)cc1 (stereo not drawn) | 20.1% (inactive)
18 | COc1ccc(C(CNC(=O)c2cc(S(=O)(=O)Nc3cccc(C)c3)ccc2C)N2CCCC2)cc1 (stereo not drawn) | 21% (inactive)
19 | COc1cccc(/C=N/Nc2ccc(S(=O)(=O)Nc3ccccc3C(=O)O)cc2[N+](=O)[O-])c1O | 4.5% (inactive)
20 | NC(=O)C1CCN(C(=O)c2cc(S(=O)(=O)N3CCN(c4ccccc4)CC3)ccc2Cl)CC1 | 3.45% (inactive)
21 | CCN(CC)CCCC(C)n1c2nc(=O)[nH]c(=O)c-2nc2cc(Cl)ccc21 (stereo not drawn) | -9.91% (inactive)
22 | COC(=O)Cc1c(-c2[nH]c3ccccc3c2CC(=O)OC)[nH]c2ccccc12 | -37.9% (inactive)
23 | COc1ccccc1N(CC(=O)Nc1c(C)n(C)n(-c2ccccc2)c1=O)S(=O)(=O)c1ccccc1 | 12% (inactive)
24 | CN1CCOC1c1ccc(C2OCCN2C)cc1 (stereo not drawn) | 6.99% (inactive)
25 | CCOC(=O)C(Cc1ccc(N)cc1)N1C(=O)c2ccccc2C1=O (stereo not drawn) | -16% (inactive)

Row | Structure (SMILES) | activation
26 | COc1cc(/C=C/CNC[C@H]2O[C@@H](n3cnc(C(N)=O)n3)[C@H](O)[C@@H]2O)ccc1O | 8.13% (inactive)
27 | C[C@@H]1NS(=O)(=O)c2cc(Cl)ccc2O[C@@H]1c1ccccc1 | -33.6% (inactive)
28 | O=C1C(=O)N(c2ccccc2)C(c2ccccc2)C1c1ccccc1 (stereo not drawn) | -3.47% (inactive)
29 | CC(C)c1ccc(C=NNc2ccc([N+](=O)[O-])cn2)cc1 | 2.92% (inactive)
30 | CCc1c(Nc2ccccc2C)nc(N)[nH]c1=O | -3.67% (inactive)
31 | Cc1ccc(OCCNC(=O)c2cccc(S(=O)(=O)N3CCN(Cc4ccccc4)CC3)c2)cc1 | -20.6% (inactive)
32 | CC1=CC(=NNS(=O)(=O)c2ccc([N+](=O)[O-])cc2)CC(C)(C)C1 | 27.7% (inactive)
33 | CCc1ccccc1NC(=O)CN(C)S(=O)(=O)c1ccc2c(c1)c(=O)n(C)c(=O)n2C | -3.85% (inactive)
34 | COc1ccc(C(C(=O)NC2CCCCC2)N(C(=O)c2snc(C(N)=O)c2N)c2ccccc2OC)cc1 (stereo not drawn) | 13.6% (inactive)
35 | Cc1cc([N+](=O)[O-])ccc1NS(=O)(=O)c1ccccc1 | 11.2% (inactive)
36 | CC1CN(Cc2ccco2)C(=S)N(c2ccccc2)C1=O (stereo not drawn) | 33.1% (inactive)
37 | O=C(NCCc1ccccc1)c1c[nH]c2ccc(F)cc2c1=O | -17.9% (inactive)
38 | CCCCNCCS(=O)(=O)NCc1ccccc1 | 2.76% (inactive)
39 | COC[C@@H]1NS(=O)(=O)c2ccc(Br)cc2O[C@H]1c1ccccc1 | -5.43% (inactive)
40 | COc1cc(NC(=S)NCc2ccc(S(N)(=O)=O)cc2)cc(OC)c1 | 1.73% (inactive)
41 | CCC(c1nnnn1C1CCCC1)N1CCN(C(=O)c2ccco2)CC1 (stereo not drawn) | 3.81% (inactive)
42 | C=CC(=O)Nc1ccc(Nc2ccnc(Nc3ccc(N4CCN(C)CC4)cc3)n2)cc1 | -5.16% (inactive)
43 | NC(=S)NN=C1CCCC(C(F)(F)F)C1 (stereo not drawn) | -74% (inactive)
44 | C#CCOCCOCCOCCNc1nc(N2CCOCC2)nc(N2CCN(C(=O)[C@H](Cc3ccc(O)cc3)n3cc(CCO)nn3)CC2)n1 | 15.4% (inactive)
45 | CCCCNC1(C#N)CCN(Cc2ccccc2)CC1 | 2.1% (inactive)
46 | CCCOc1ccccc1C(=O)NCCCC(=O)O | 21.5% (inactive)
47 | CC12CCCCC1=CC(=O)CC2 (stereo not drawn) | 0.111% (inactive)
48 | O=C(NN=Cc1ccccc1O)NN=Cc1ccccc1O | -79.8% (inactive)
49 | NC(=O)c1ncn([C@@H]2O[C@H](CNCc3cnc(N4CCOCC4)s3)[C@@H](O)[C@H]2O)n1 | -12% (inactive)
50 | Oc1ccc(-c2nc3ccccc3nc2-c2ccc(O)cc2O)c(O)c1 | -26% (inactive)

Row | Structure (SMILES) | activation
51 | O=C(C[C@H]1C[C@H](C(=O)N2CCOCC2)[C@@]2(CCC3CCCC3)c3[nH]c4ccc(Cl)cc4c3CCN2C1=O)NCc1ccco1 | 82.2% (active)
52 | O=C1C(Cl)=C(Oc2ccccc2)C(=O)c2ccccc21 | -13.1% (inactive)
53 | COc1cc(C(=O)N2CCN(S(=O)(=O)c3ccc(C(C)C)cc3)CC2)ccc1OCC(=O)N1CCOCC1 | 10.9% (inactive)
54 | O=C(NCCc1ccccc1)c1cccc(NC(=O)c2ccccc2)c1 | -9.83% (inactive)
55 | O=C1OC(Oc2ccc(Br)cc2)(c2ccccc2)c2ccccc21 (stereo not drawn) | -0.981% (inactive)
56 | O=c1nc(NO)ccn1C1CCCO1 (stereo not drawn) | 15.7% (inactive)
57 | O=C(CC1Sc2ccccc2NC1=O)NNc1ccc(Cl)c(Cl)c1 (stereo not drawn) | -45.6% (inactive)
58 | Cc1ccccc1N1CCN(C(=O)c2cccnc2)CC1 | 2.45% (inactive)
59 | O=C1/C(=C\c2ccc([N+](=O)[O-])cc2)CS(=O)(=O)C/C1=C/c1ccc([N+](=O)[O-])cc1 | -17.7% (inactive)
60 | COc1ccc(CNC(=O)C[C@H]2C[C@H](C(=O)N3CCOCC3)[C@@]3(CCC4CCCC4)c4[nH]c5ccc(Cl)cc5c4CCN3C2=O)cc1OC | -30.3% (inactive)
61 | C/C(=N\Nc1ccc(Cl)nn1)c1ccccc1O | 7.73% (inactive)
62 | CN1C(c2ccc(F)cc2)=CS/C1=C(/C#N)c1nnc2n1-c1ccccc1SC2 | -32.2% (inactive)
63 | COc1ccc(CC(=O)NC(C)c2ccc(Cl)c(Cl)c2)cc1S(=O)(=O)N1CCOCC1 (stereo not drawn) | -4.63% (inactive)
64 | CCCN(CC(=O)Nc1ccc(C(N)=O)cc1)CC(=O)Nc1ccccc1C | 13.5% (inactive)
65 | COc1ccc2sc(-c3ccccc3OC)c(-c3ccc(OCCN4CCCC4)cc3)c2c1 | 88% (active)
66 | COc1ccc2nc(N3C(=O)C(O)=C(C(=O)c4ccco4)C3c3ccco3)sc2c1 (stereo not drawn) | 2.11% (inactive)
67 | O=C1NC(c2ccccc2)Cc2ccncc21 (stereo not drawn) | 37.2% (inactive)
68 | COc1ccc(S(=O)(=O)N2CCC(C(=O)N3CCc4ccccc4C3)CC2)cc1OC | 4.32% (inactive)
69 | c1ccc2cc3c(NCCN4CCOCC4)ccnc3cc2c1 | 30.5% (inactive)
70 | CCCN(CCC)CC(O)COc1ccccc1C(=O)Nc1ccccc1 (stereo not drawn) | 102% (active)
71 | Cc1cc(NC(=O)c2cc3ccccc3o2)no1 | 18.7% (inactive)
72 | CC1C(C)N(C(=O)CCl)c2ccccc2N1C(=O)CCl (stereo not drawn) | 12% (inactive)
73 | Cc1ccc2c(O)c(Cc3ccccc3)c(=O)[nH]c2n1 | -7.66% (inactive)
74 | CC1=CC(C)(C)Nc2ccc(OC(=O)CN3C(=O)C4CCCCC4C3=O)cc21 (stereo not drawn) | 9.46% (inactive)
75 | CC(C)Cc1nnc(N)s1 | 10.1% (inactive)

Row | Structure (SMILES) | activation
76 | COC1=NC2=NCCN2C(OC)=N1 | 7.98% (inactive)
77 | CN(C)C(=O)CCc1ccc2c3c([nH]c2c1)[C@]1(CCC2CCCC2)[C@@H](C(=O)N2CCOCC2)C[C@H](CC(=O)NCc2ccco2)C(=O)N1CC3 | 14.3% (inactive)
78 | COc1cc(O)c2c(=O)c3c(O)c(O)ccc3oc2c1OC | -10.1% (inactive)
79 | CCOC(=O)c1c(C)[nH]c(C(=O)OCC(=O)c2ccc(OC)cc2OC)c1C | -45.7% (inactive)
80 | O=C(NN=CC=Cc1ccccc1)C(O)C(O)C(=O)NN=CC=Cc1ccccc1 (stereo not drawn) | -3.92% (inactive)
81 | O=C(Cc1ccccc1)NNS(=O)(=O)c1ccc([N+](=O)[O-])cc1 | -11.7% (inactive)
82 | NC(=NC(=O)c1ccccc1)N1CCOCC1 | 1.4% (inactive)
83 | CCN(CC)S(=O)(=O)c1cccc(NC(=O)c2ccc(S(=O)(=O)N3CCCC3)cc2)c1 | -41.2% (inactive)
84 | Nc1ccc2c(c1)C(O)c1ccc(Cl)cc1-2 (stereo not drawn) | 14.5% (inactive)
85 | Nc1cc(=O)n(Cc2ccccc2)c(=O)n1Cc1ccccc1 | -0.22% (inactive)
86 | O=c1[nH]c(=S)[nH]c(O)c1/C=C1\C=Nc2ccccc21 | 12.1% (inactive)
87 | O=C(CSC(=S)N1CCOCC1)c1ccccc1 | -13.4% (inactive)
88 | COc1cccc(CNC(=O)CN(C)S(=O)(=O)c2ccc3c(c2)c(=O)n(C)c(=O)n3C)c1 | -3.22% (inactive)
89 | Cc1nc2ccc(N)nc2nc1C | -22.1% (inactive)
90 | COc1ccc(S(=O)(=O)N2C[C@H]3CON(C)[C@H]3C[C@H]2c2cccc(Br)c2)cc1 | 7.88% (inactive)
91 | COc1ccc(Br)cc1/C=N/Nc1ccc(S(=O)(=O)Nc2ccccc2C(=O)O)cc1[N+](=O)[O-] | 16.3% (inactive)
92 | N=C1c2ccccc2-c2ccccc21 | 9.24% (inactive)
93 | COc1ccc(C(C(=O)NC2CCCCC2)N(C(=O)CCl)c2ccccc2Cl)cc1 (stereo not drawn) | 88.3% (active)
94 | Cc1ccc2c(c1)NC(=O)[C@@]1(C)[C@@H](c3ccccc3)[C@H]3COc4ccc(Cl)cc4[C@@H]3N1C2=O | 138% (active)
95 | COc1ccccc1N1CCN(C(=O)c2ccc(NC3=NC4CS(=O)(=O)CC4S3)cc2)CC1 (stereo not drawn) | 14.4% (inactive)
96 | CN(C)C(=S)N=c1ssc(=S)n1Cc1ccco1 | -0.753% (inactive)
97 | CC(=O)CSc1nc(CCc2ccccc2)c(C#N)c(=O)[nH]1 | 11% (inactive)
98 | O=C(NNC(=O)c1ccccc1O)c1ccccc1O | -124% (inactive)
